Assay results: ChEMBL document CHEMBL3046036, “Bioactivity of the fungal metabolite (8R,16R)-(-)-pyrenophorin on graminaceous plants” (J Agric Food Chem, 2005)
Calls of active or inactive are those of the source. No cut-off for these calls is given here.

Legend:
Hordeum vulgare [1] = assay: Effect on chlorophyll content in Hordeum vulgare (barley) assessed as chlorophyll dissipation rate at 20 degC and 12 hr photoperiod at 320 uM relative to control; type: ADME, organism-based; details: in vivo
Outline: (§1)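 Leaf sections were treated with 320 µM metabolite and incubated in the dark at 20 °C, with 16 tubes per treatment. Every 12 h, segments from one tube were split into four tubes and extracted in DMSO at 65 °C for 30 min. Extracts were read at A665, tissue was dried at 105 °C and weighed, and chlorophyll was expressed as A665 per g dry weight.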

Triticum aestivum [2] = assay: Effect on chlorophyll content in Triticum aestivum (wheat) assessed as chlorophyll dissipation rate at 20 degC and 12 hr photoperiod at 320 uM relative to control; type: ADME, organism-based; details: in vivo; outline: as §1
Avena sativa [3] = assay: Effect on chlorophyll content in Avena sativa assessed as chlorophyll dissipation rate at 20 degC and 12 hr photoperiod at 320 uM relative to control; type: ADME, organism-based; details: in vivo; outline: as §1
Avena fatua [4] = assay: Effect on chlorophyll content in Avena fatua assessed as chlorophyll dissipation rate at 20 degC and […] at 320 uM relative to control; type: ADME, organism-based; details: in vivo; outline: as §1
Avena sterilis [5] = assay: Effect on chlorophyll content in Avena sterilis assessed as chlorophyll dissipation rate at 20 degC and […] at 320 uM relative to control; type: ADME, organism-based; details: in vivo; outline: as §1
Hordeum vulgare [6] = assay: Phytotoxicity against Hordeum vulgare (barley) root growth at 20 degC and 12 hr photoperiod at 1000 uM; type: organism-based; details: in vivo
Triticum aestivum [7] = assay: Phytotoxicity against Triticum aestivum (wheat) root growth at 20 degC and 12 hr photoperiod at 1000 uM; type: organism-based; details: in vivo
Avena sativa [8] = assay: Phytotoxicity against Avena sativa root growth at 20 degC and 12 hr photoperiod at 1000 uM; type: organism-based; details: in vivo
Avena fatua [9] = assay: Phytotoxicity against Avena fatua root growth at 20 degC and 12 hr photoperiod at 1000 uM; type: organism-based; details: in vivo
Avena sterilis [10] = assay: Phytotoxicity against Avena sterilis root growth at 20 degC and 12 hr photoperiod at 1000 uM; type: organism-based; details: in vivo
Hordeum vulgare [11] = assay: Inhibition of Hordeum vulgare (barley) root growth at 20 degC and 12 hr photoperiod at > 51 uM; type: functional, organism-based
Outline: (§2)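 Pregerminated seeds were exposed in tubes to aqueous metabolite and kept in a growth chamber at 20 °C with a 12-h photoperiod. Main root length was measured after 120 h.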

Triticum aestivum [12] = assay: Inhibition of Triticum aestivum (wheat) root growth at 20 degC and 12 hr photoperiod at > 51 uM; type: functional, organism-based
Avena sativa [13] = assay: Inhibition of Avena sativa root growth at 20 degC and 12 hr photoperiod at > 51 uM; type: functional, organism-based; outline: as §2
Avena fatua [14] = assay: Inhibition of Avena fatua root growth at 20 degC and 12 hr photoperiod at > 51 uM; type: functional, organism-based; outline: as §2
Avena sterilis [15] = assay: Inhibition of Avena sterilis root growth at 20 degC and 12 hr photoperiod at > 51 uM; type: functional, organism-based; outline: as §2
Hordeum vulgare [16] = assay: Inhibition of Hordeum vulgare (barley) root growth at 20 degC and 12 hr photoperiod at 31 to 50 uM; type: functional, organism-based; outline: as §2
Triticum aestivum [17] = assay: Inhibition of Triticum aestivum (wheat) root growth at 20 degC and 12 hr photoperiod at 31 to 50 uM; type: functional, organism-based
Avena sativa [18] = assay: Inhibition of Avena sativa root growth at 20 degC and 12 hr photoperiod at 31 to 50 uM; type: functional, organism-based; outline: as §2
Avena fatua [19] = assay: Inhibition of Avena fatua root growth at 20 degC and 12 hr photoperiod at 31 to 50 uM; type: functional, organism-based; outline: as §2
Hordeum vulgare [20] = assay: Enhancement of Hordeum vulgare (barley) root growth at 20 degC and 12 hr photoperiod at 10 to 30 uM; type: functional, organism-based; outline: as §2
Avena sterilis [21] = assay: Inhibition of Avena sterilis root growth at 20 degC and 12 hr photoperiod at 31 to 50 uM; type: functional, organism-based; outline: as §2
Triticum aestivum [22] = assay: Enhancement of Triticum aestivum (wheat) root growth at 20 degC and 12 hr photoperiod at 10 to 30 uM; type: functional, organism-based; outline: as §2
Avena sativa [23] = assay: Enhancement of Avena sativa root growth at 20 degC and 12 hr photoperiod at 10 to 30 uM; type: functional, organism-based; outline: as §2
Avena fatua [24] = assay: Enhancement of Avena fatua root growth at 20 degC and 12 hr photoperiod at 10 to 30 uM; type: functional, organism-based; outline: as §2
Avena sterilis [25] = assay: Enhancement of Avena sterilis root growth at 20 degC and 12 hr photoperiod at 10 to 30 uM; type: functional, organism-based; outline: as §2
Hordeum vulgare [26] = assay: Inhibition of Hordeum vulgare (barley) seed germination at 20 degC at 640 uM (reference value: 0%); type: functional
Hordeum vulgare [27] = assay: Inhibition of Hordeum vulgare (barley) seed germination at 20 degC at 200 uM (reference value: 0%); type: functional
Hordeum vulgare [28] = assay: Inhibition of Hordeum vulgare (barley) seed germination at 20 degC at 320 uM (reference value: 0%); type: functional
Hordeum vulgare [29] = assay: Inhibition of Hordeum vulgare (barley) seed germination at 20 degC at 100 uM (reference value: 0%); type: functional
Hordeum vulgare [30] = assay: Inhibition of Hordeum vulgare (barley) seed germination at 20 degC at 90 uM (reference value: 0%); type: functional
Hordeum vulgare [31] = assay: Inhibition of Hordeum vulgare (barley) seed germination at 20 degC at 80 uM (reference value: 0%); type: functional
Hordeum vulgare [32] = assay: Inhibition of Hordeum vulgare (barley) seed germination at 20 degC at 70 uM (reference value: 0%); type: functional
Hordeum vulgare [33] = assay: Inhibition of Hordeum vulgare (barley) seed germination at 20 degC at 60 uM (reference value: 0%); type: functional
Hordeum vulgare [34] = assay: Inhibition of Hordeum vulgare (barley) seed germination at 20 degC at 10 to 50 uM (reference value: 0%); type: functional
Triticum aestivum [35] = assay: Inhibition of Triticum aestivum (wheat) seed germination at 20 degC at 640 uM (reference value: 0%); type: functional

C[C@@H]1CCC(=O)/C=C/C(=O)O[C@H](C)CCC(=O)/C=C/C(=O)O1 [(8R,16R)-(-)-pyrenophorin] gave a Ratio (Hordeum vulgare [1]) of 1.4, a Ratio (Triticum aestivum [2]) of 1.4 and a Ratio (Avena sativa [3]) of 1.4. For the same compound, the Ratio (Avena fatua [4]) was 1.4, the Ratio (Avena sterilis [5]) was 1.4 and the Activity (Hordeum vulgare [6]) was “Non-toxic”. For the same compound, the Activity (Triticum aestivum [7]) was “Non-toxic”, the Activity (Avena sativa [8]) was “Non-toxic” and the Activity (Avena fatua [9]) was “Non-toxic”. For the same compound, the Activity (Avena sterilis [10]) was “Non-toxic”, the inhibition (Hordeum vulgare [11]) was “Active” and the inhibition (Triticum aestivum [12]) was “Active”. For the same compound, the inhibition (Avena sativa [13]) was “Active”, the inhibition (Avena fatua [14]) was “Active” and the inhibition (Avena sterilis [15]) was “Active”. For the same compound, the inhibition (Hordeum vulgare [16]) was “inactive”, the inhibition (Triticum aestivum [17]) was “inactive” and the inhibition (Avena sativa [18]) was “inactive”. For the same compound, the inhibition (Avena fatua [19]) was “inactive”, the Activity (Hordeum vulgare [20]) was “Active” and the inhibition (Avena sterilis [21]) was “inactive”. For the same compound, the Activity (Triticum aestivum [22]) was “Active”, the Activity (Avena sativa [23]) was “Active” and the Activity (Avena fatua [24]) was “Active”. The Activity (Avena sterilis [25]) was “Active”, the inhibition at 640 µM (Hordeum vulgare [26]) was 100% and the inhibition at 200 µM (Hordeum vulgare [27]) was 99%. For the same compound, the inhibition at 320 µM (Hordeum vulgare [28]) was 100%, the inhibition at 100 µM (Hordeum vulgare [29]) was 95.4% and the inhibition at 90 µM (Hordeum vulgare [30]) was 88.2%. For the same compound, the inhibition at 80 µM (Hordeum vulgare [31]) was 87.7%, the inhibition at 70 µM (Hordeum vulgare [32]) was 67.5% and the inhibition at 60 µM (Hordeum vulgare [33]) was 10.1%. For the same compound, the “inhibition (INH)” value (Hordeum vulgare [34]) was 0% and the inhibition at 640 µM (Triticum aestivum [35]) was 100%.
